Assay [1] has as its target Protein-tyrosine kinase 6 (Homo sapiens, UniProt Q13882). Put plainly: Inhibition of Brk (unknown origin) using [gamma-33P]-ATP after 60 mins by scintillation counting.
For the next assay, the system named is MCF7. The experiment in a line: Antiproliferative activity against human MCF7 cells by sulfur rhodamine assay. Format: functional.
The nature of assay [2]: Antiproliferative activity against human Hs 578T cells by sulfur rhodamine assay. Format: functional.
A short description of assay [3]: Antiproliferative activity against human BT549 cells by sulfur rhodamine assay. It is filed as functional. As to conditions: BT-549; call rule not given here.
Assay [4] concerns the target MAP kinase-activated protein kinase 3 (Homo sapiens, UniProt Q16644). The experiment in a line: Inhibition of human MAPKAPK3.
Assay [5] deals with Calcium/calmodulin-dependent protein kinase type IV (Homo sapiens, UniProt Q16566). The experiment in a line: Inhibition of human CAMK4.
Assay [6] concerns the target Serine/threonine-protein kinase Nek2 (Homo sapiens, UniProt P51955). The experiment in a line: Inhibition of human NEK2.
For assay [7], the target named is Serine/threonine-protein kinase Nek1 (Homo sapiens, UniProt Q96PY6). Put plainly: Inhibition of human NEK1.
Assay [8] concerns the target Serine/threonine-protein kinase pim-2 (Homo sapiens, UniProt Q9P1W9). Put plainly: Inhibition of human PIM2.
Assay [9] deals with MAP kinase-activated protein kinase 5 (Homo sapiens, UniProt Q8IW41). Put plainly: Inhibition of human MAPKAPK5.
Assay [10] concerns the target Serine/threonine-protein kinase MARK1 (Homo sapiens, UniProt Q9P0L2). Put plainly: Inhibition of human MARK1.
The target of assay [11] is MAP/microtubule affinity-regulating kinase 3 (Homo sapiens, UniProt P27448). Put plainly: Inhibition of human MARK3. A digest of the protocol:
(§1)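 Radiometric kinase assay in FlashPlates. Test compound was added from a 10% DMSO solution and ATP from an aqueous solution. The reaction was stopped with 2% (v/v) phosphoric acid, and plates were aspirated and washed with water or 0.9% NaCl. ³³Pi incorporation was read on a microplate scintillation counter.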

The nature of assay [12]: Inhibition of human MARK5.
Assay [13] deals with RAC-alpha serine/threonine-protein kinase (Homo sapiens, UniProt P31749). The experiment in a line: Inhibition of human AKT1.
Assay [14] concerns the target RAC-beta serine/threonine-protein kinase (Homo sapiens, UniProt P31751). The experiment in a line: Inhibition of human AKT2.
For assay [15], the target named is RAC-gamma serine/threonine-protein kinase (Homo sapiens, UniProt Q9Y243). The experiment in a line: Inhibition of human AKT3. A digest of the protocol:
as §1

The target in the next assay is Myotonin-protein kinase (Homo sapiens, UniProt Q09013). Put plainly: Inhibition of human DMPK.
Assay [16] concerns the target Serine/threonine-protein kinase VRK1 (Homo sapiens, UniProt Q99986). Put plainly: Inhibition of human VRK1.
The target of assay [17] is Serine/threonine-protein kinase 24 (Homo sapiens, UniProt Q9Y6E0). Put plainly: Inhibition of human MST3. A digest of the protocol:
as §1

Assay [18] addresses Serine/threonine-protein kinase 26 (Homo sapiens, UniProt Q9P289). Put plainly: Inhibition of human MST4.
Assay [19] concerns the target Serine/threonine-protein kinase PAK 1 (Homo sapiens, UniProt Q13153). Put plainly: Inhibition of human PAK1.
In assay [20] the target is Serine/threonine-protein kinase PAK 2 (Homo sapiens, UniProt Q13177). Put plainly: Inhibition of human PAK2. An outline of the steps: as §1
Assay [21] has as its target Serine/threonine-protein kinase PAK 3 (Homo sapiens, UniProt O75914). The experiment in a line: Inhibition of human PAK3.
The target of assay [22] is Mitogen-activated protein kinase 3 (Homo sapiens, UniProt P27361). The experiment in a line: Inhibition of human ERK1. An outline of the steps:
as §1

Assay [23] concerns the target Mitogen-activated protein kinase 1 (Homo sapiens, UniProt P28482). The experiment in a line: Inhibition of human ERK2.
Assay [24] deals with Glycogen synthase kinase-3 beta (Homo sapiens, UniProt P49841). Put plainly: Inhibition of human GSK3beta.
Sequence of Glycogen synthase kinase-3 beta (P49841 whole entry): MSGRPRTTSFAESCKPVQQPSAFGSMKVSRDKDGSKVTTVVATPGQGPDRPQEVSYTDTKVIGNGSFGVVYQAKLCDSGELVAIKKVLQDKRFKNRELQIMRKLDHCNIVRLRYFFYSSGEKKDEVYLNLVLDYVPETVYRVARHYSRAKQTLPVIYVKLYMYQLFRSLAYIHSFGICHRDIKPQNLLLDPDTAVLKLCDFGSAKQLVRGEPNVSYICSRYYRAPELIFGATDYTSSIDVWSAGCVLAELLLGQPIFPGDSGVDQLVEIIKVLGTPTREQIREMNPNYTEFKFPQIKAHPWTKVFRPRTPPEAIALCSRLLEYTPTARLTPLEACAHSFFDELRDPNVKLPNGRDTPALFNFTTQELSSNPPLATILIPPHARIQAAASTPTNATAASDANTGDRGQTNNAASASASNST
In assay [25] the target is Mitogen-activated protein kinase 8 (Homo sapiens, UniProt P45983). Put plainly: Inhibition of human JNK1.
Assay [26] addresses Mitogen-activated protein kinase 10 (Homo sapiens, UniProt P53779). Put plainly: Inhibition of human JNK3.
Assay [27] concerns the target Homeodomain-interacting protein kinase 2 (Homo sapiens, UniProt Q9H2X6). Put plainly: Inhibition of human HIPK2.
In assay [28] the target is Homeodomain-interacting protein kinase 1 (Homo sapiens, UniProt Q86Z02). The experiment in a line: Inhibition of human HIPK1.
Assay [29] has as its target Homeodomain-interacting protein kinase 3 (Homo sapiens, UniProt Q9H422). The experiment in a line: Inhibition of human HIPK3.
Assay [30] addresses Tyrosine-protein kinase JAK3 (Homo sapiens, UniProt P52333). The experiment in a line: Inhibition of human JAK3. An outline of the steps: as §1
The target of assay [31] is Proto-oncogene tyrosine-protein kinase Src (Homo sapiens, UniProt P12931). The experiment in a line: Inhibition of human Src.
Sequence of Proto-oncogene tyrosine-protein kinase Src (P12931 2-536 limits assumed): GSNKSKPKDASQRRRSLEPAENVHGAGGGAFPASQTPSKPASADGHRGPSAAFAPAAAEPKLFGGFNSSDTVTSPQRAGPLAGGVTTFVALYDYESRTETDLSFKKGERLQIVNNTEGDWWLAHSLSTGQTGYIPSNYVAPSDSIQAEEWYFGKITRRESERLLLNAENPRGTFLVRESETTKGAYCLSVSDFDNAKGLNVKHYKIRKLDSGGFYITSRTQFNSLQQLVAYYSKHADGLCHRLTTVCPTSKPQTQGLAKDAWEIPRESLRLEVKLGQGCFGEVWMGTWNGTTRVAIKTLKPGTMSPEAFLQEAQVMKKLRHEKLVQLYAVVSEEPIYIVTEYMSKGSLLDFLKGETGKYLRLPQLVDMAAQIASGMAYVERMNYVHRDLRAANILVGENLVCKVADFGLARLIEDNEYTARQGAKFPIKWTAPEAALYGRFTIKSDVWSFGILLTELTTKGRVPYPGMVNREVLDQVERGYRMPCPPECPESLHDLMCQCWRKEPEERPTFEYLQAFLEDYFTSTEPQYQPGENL

SMILES strings stand for the structures.

Usually IC50 stands for the point on the concentration scale where inhibition reaches its midpoint. The GI50 is the concentration giving 50% growth inhibition. High values mean less potent growth inhibition, low ones more potent growth inhibition.

Sequence of Protein-tyrosine kinase 6 (Q13882 whole entry): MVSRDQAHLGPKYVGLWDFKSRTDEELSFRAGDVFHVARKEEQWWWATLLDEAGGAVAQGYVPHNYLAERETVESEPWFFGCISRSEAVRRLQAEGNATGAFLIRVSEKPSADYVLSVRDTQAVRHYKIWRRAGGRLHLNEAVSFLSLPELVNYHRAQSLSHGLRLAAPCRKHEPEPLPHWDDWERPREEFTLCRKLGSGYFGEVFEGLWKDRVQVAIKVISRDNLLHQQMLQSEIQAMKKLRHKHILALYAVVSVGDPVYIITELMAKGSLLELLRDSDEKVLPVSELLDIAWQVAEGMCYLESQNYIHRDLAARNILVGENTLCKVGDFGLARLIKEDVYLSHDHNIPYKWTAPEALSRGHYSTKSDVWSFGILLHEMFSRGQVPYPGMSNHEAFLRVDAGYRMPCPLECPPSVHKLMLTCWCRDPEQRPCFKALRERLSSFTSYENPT
Sequence of Mitogen-activated protein kinase 10 (P53779 whole entry): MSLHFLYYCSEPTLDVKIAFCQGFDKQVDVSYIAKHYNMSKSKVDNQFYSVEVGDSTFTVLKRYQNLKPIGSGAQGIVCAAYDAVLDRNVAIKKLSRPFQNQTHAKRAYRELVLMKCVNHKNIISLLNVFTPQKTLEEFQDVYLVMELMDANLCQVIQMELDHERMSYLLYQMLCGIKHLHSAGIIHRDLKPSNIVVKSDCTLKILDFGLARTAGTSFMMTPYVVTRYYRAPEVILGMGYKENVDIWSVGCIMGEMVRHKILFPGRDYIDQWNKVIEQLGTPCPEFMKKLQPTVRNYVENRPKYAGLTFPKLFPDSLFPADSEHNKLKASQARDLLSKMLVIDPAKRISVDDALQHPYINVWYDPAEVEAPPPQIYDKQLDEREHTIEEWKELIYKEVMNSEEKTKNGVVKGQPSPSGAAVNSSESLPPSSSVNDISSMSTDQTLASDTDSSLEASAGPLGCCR
Sequence of RAC-gamma serine/threonine-protein kinase (Q9Y243 whole entry): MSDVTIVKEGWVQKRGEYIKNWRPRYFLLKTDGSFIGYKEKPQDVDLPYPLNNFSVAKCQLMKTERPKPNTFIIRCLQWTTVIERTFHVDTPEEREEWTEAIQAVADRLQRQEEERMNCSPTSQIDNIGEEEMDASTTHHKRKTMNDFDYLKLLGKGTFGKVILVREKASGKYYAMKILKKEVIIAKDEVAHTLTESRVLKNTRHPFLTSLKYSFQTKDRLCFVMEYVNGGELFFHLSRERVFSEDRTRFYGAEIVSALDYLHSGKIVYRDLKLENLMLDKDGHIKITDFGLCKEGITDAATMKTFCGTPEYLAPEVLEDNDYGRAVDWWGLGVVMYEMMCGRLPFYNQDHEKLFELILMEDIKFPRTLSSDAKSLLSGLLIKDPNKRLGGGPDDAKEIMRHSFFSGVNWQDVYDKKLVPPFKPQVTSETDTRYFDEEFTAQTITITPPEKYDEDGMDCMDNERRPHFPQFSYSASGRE
Sequence of Mitogen-activated protein kinase 1 (P28482 whole entry): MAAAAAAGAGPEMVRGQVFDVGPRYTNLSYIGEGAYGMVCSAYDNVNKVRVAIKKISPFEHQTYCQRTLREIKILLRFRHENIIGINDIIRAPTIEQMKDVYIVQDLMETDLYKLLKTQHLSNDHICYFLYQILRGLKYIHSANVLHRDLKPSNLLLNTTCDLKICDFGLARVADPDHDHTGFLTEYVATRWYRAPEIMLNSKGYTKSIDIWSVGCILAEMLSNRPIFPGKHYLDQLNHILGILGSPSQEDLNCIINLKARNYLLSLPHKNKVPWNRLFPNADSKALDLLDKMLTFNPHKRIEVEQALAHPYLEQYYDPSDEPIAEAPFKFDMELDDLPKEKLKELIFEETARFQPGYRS
Sequence of Serine/threonine-protein kinase pim-2 (Q9P1W9 whole entry): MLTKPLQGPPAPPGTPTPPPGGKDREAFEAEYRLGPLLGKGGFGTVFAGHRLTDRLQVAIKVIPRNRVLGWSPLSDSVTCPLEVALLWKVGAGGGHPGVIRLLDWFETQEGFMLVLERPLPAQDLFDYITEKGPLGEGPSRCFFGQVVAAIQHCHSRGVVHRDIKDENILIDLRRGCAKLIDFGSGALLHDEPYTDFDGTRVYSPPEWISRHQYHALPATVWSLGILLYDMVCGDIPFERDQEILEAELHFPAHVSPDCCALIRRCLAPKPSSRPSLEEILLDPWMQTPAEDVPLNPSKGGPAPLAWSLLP
Sequence of Serine/threonine-protein kinase MARK1 (Q9P0L2 whole entry): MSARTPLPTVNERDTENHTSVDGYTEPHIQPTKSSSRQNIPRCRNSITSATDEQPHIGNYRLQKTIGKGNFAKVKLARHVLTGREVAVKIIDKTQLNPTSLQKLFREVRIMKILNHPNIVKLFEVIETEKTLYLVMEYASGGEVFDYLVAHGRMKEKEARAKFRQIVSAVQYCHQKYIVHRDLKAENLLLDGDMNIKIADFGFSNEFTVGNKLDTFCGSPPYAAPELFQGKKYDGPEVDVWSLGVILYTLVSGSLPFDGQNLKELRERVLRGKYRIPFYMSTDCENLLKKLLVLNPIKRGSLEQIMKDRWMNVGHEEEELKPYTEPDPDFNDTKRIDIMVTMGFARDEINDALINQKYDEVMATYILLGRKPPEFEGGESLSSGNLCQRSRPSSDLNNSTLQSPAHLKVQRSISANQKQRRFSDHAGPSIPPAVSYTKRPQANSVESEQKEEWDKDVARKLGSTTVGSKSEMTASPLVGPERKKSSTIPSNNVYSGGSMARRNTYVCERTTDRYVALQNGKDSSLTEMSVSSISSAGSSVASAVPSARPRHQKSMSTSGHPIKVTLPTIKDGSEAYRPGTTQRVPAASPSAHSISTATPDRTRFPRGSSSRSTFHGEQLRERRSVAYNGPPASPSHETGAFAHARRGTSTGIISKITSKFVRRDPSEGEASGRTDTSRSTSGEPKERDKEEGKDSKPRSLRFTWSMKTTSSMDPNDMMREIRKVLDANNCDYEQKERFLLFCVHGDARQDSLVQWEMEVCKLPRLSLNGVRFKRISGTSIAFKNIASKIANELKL
Sequence of Tyrosine-protein kinase JAK3 (P52333 whole entry): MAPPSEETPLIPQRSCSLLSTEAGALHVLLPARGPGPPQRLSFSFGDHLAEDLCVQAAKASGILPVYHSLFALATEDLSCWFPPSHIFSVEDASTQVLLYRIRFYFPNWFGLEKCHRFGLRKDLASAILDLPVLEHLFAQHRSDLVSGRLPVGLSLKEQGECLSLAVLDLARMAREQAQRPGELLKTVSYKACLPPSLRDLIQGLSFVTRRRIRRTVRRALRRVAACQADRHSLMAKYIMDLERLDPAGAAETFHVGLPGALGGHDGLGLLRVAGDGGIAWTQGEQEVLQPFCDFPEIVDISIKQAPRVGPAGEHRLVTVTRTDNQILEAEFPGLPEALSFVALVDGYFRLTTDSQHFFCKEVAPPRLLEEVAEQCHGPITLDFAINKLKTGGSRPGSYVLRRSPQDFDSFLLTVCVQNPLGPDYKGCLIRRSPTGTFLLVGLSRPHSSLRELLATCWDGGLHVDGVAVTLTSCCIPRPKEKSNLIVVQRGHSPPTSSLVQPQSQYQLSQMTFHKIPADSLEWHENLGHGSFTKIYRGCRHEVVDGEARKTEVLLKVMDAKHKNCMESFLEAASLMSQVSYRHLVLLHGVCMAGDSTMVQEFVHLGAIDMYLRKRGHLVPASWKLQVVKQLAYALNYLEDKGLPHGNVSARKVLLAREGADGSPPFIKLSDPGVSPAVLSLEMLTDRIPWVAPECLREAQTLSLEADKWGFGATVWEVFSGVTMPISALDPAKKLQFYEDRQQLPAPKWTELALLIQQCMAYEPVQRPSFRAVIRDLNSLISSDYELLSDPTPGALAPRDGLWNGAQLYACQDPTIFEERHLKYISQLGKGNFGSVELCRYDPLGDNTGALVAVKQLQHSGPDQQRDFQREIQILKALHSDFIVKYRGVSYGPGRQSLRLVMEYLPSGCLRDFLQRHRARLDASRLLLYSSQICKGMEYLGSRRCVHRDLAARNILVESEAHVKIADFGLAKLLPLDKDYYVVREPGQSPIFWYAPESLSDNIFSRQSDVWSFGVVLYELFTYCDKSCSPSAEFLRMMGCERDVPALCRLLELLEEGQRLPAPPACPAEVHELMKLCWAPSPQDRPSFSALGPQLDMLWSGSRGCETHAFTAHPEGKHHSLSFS

On to `Cc1ccccc1Nc1ccnc2[nH]c3ccccc3c12`, for which the IC50 result in assay [1] was “Not Active”.
Consider `Oc1cccc(Nc2ccnc3[nH]c4ccccc4c23)c1`, for which the GI50 in the assay with MCF7 turned out to be 0.99 µM; in assay [2] it was 1.02 µM; in assay [3], 1.58 µM. Also, the IC50 in [4] is over 10 µM; in assay [5], over 10 µM; in assay [6], over 10 µM; in assay [7], over 10 µM; in [8], over 10 µM; in assay [1] (read-out: IC50), 0.00315 µM. For the same compound, the IC50 in assay [9], in assay [10], in assay [11], in assay [12], in assay [13] and in [14] was over 10 µM in each case. Also, the IC50 (in [15]; at Myotonin-protein kinase; in assay [16]; in [17]; in assay [18]; in assay [19]) was over 10 µM throughout. For the same compound, the IC50 in assay [20], in [21], in [22], in [23], in assay [24] and in assay [25] was over 10 µM throughout. The IC50 in [26] is over 10 µM; in assay [27] it was over 10 µM; in assay [28] it was over 10 µM; in assay [29] it was over 10 µM; in [30], over 10 µM; in assay [31], 3.04 µM.
On to `Clc1cccc(Nc2ccnc3[nH]c4ccccc4c23)c1`, for which the IC50 in assay [1] (read-out: IC50) was found to be 0.00475 µM.
Take `Clc1ccc(Nc2ccnc3[nH]c4ccccc4c23)cc1`: the IC50 result in assay [1] is recorded as “Not Active”.
As for `FC(F)(F)c1cccc(Nc2ccnc3[nH]c4ccccc4c23)c1`, in assay [1] (read-out: IC50), the IC50 stood at 0.0594 µM.
With `CSc1cccc(Nc2ccnc3[nH]c4ccccc4c23)c1`, the IC50 entry in assay [1] is “Not Active”.
Same read-out and setting: in the case of `COc1cccc(Nc2ccnc3[nH]c4ccccc4c23)c1` it was “Not Active”.
`CCOc1cccc(Nc2ccnc3[nH]c4ccccc4c23)c1`: the IC50 in assay [1] (read-out: IC50) was 0.155 µM.
In the case of `O=[N+]([O-])c1cccc(Nc2ccnc3[nH]c4ccccc4c23)c1`, the IC50 in assay [1] (read-out: IC50) was found to be 0.00565 µM.
The same measure, in the same setting: then `COc1ccc(Nc2ccnc3[nH]c4ccccc4c23)cc1`, with 0.19 µM; and `Cc1ccc(Nc2ccnc3[nH]c4ccccc4c23)cc1Cl`, with 0.0756 µM.
Consider `Fc1ccc(Nc2ccnc3[nH]c4ccccc4c23)cc1Cl`, for which the values for the GI50 (with MCF7; in assay [2]; in assay [3]) were 8.12 µM, 10.2 µM and over 100 µM, respectively. The IC50 in assay [1] (read-out: IC50) amounted to 0.0695 µM.
In the case of `Clc1cc(Cl)cc(Nc2ccnc3[nH]c4ccccc4c23)c1`, the IC50 in assay [1] (read-out: IC50) amounted to 0.0534 µM.
In the case of `COc1cc(Nc2ccnc3[nH]c4ccccc4c23)ccc1Br`, in assay [1] (read-out: IC50), the IC50 was found to be 0.00441 µM.
In the case of `CCOc1cc(Nc2ccnc3[nH]c4ccccc4c23)ccc1Br`, the IC50 in assay [1] (read-out: IC50) worked out at 0.154 µM.
